Here are results for 13 molecules from ChEMBL document CHEMBL1944609, “Niphatenones, glycerol ethers from the sponge Niphates digitalis block androgen receptor transcriptional activity in prostate cancer cells: structure elucidation, synthesis, and biological activity” (J Med Chem, 2012).

The source made the active and inactive calls. No cut-off for these calls is given here.

The first test deals with PC-3. The test can be described thus: Antiproliferative activity against androgen receptor deficient human PC3 cells at 14 uM after 24 hrs by BrdU incorporation assay. The test is classed as functional, cell-based. Put shortly: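 PC3 cells were seeded for 24 h in phenol red DMEM with 5% FBS and penicillin/streptomycin, then pretreated for 1 h and cultured 24 h. BrdU was added for 2 h, then cells were fixed and incubated with anti-BrdU-POD for 1.5 h; absorbance was read at 570 nm. Data are mean ± SD of three experiments, 6 technical replicates each, analyzed by Student's t test.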
Regarding `CCCCCCCCCCCCC(=O)/C=C/CCCOC[C@@H](O)CO`, the outcome was inactive. The same measure, in the same setting: next, `CCCCCCCCCCCCC(=O)/C=C/CCCOC[C@H](O)CO`: “inactive”.

The target in a further test is T1, Androgen receptor (Homo sapiens) (UniProt P10275).
T1 sequence (whole entry): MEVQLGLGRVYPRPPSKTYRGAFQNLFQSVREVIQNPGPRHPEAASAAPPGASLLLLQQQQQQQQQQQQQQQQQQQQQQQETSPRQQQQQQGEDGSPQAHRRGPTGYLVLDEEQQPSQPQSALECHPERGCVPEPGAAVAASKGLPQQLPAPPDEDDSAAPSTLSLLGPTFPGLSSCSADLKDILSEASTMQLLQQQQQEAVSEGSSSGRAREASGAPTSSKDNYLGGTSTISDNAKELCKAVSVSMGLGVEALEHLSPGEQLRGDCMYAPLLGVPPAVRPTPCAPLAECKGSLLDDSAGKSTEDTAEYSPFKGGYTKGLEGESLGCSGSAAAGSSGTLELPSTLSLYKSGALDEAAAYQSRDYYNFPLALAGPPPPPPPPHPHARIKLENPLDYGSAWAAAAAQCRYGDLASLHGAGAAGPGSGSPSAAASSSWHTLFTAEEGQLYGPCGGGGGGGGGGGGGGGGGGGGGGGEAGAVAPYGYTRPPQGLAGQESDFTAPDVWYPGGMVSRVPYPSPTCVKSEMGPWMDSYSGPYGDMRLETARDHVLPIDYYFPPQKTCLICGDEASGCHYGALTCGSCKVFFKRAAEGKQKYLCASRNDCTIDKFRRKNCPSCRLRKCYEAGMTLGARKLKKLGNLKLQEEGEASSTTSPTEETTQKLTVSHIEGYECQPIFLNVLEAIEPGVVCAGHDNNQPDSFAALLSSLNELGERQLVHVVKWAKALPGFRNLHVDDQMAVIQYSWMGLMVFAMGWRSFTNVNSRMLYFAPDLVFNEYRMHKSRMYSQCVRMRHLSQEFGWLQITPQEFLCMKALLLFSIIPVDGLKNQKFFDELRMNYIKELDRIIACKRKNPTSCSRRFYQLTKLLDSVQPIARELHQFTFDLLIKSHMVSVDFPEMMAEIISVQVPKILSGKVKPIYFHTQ
The test can be described thus: Antagonist activity at androgen receptor in human LNCAP cells transfected with p6.1-luciferase assessed as inhibition of R1881-induced transcriptional activity at 7 uM pretreated 1 hr prior to R1881 addition measured after 48 hrs by luciferase reporter gene assay. Format: functional, cell-based. Put shortly:
(§1)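 LNCaP cells were transfected using lipofectin in serum-free, phenol red-free medium with PSA (6.1 kb) luciferase (0.5 μg/well) plus empty vector (1 μg/well) for 24 h. Cells were then given a 1 h compound pretreatment before R1881 was added. After 48 h, luciferase was read and normalized to Bradford protein, expressed as % of the R1881 + DMSO vehicle maximum. Data are mean ± SD of three experiments, each in triplicate.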
Regarding `CC(=O)/C=C/CCCOC[C@H](O)CO`, the inhibition entry is “inactive”.

For the molecule `CCCCCCCCCCCCC(=O)CCCCCOC[C@H](O)CO`, the inhibition result is “Active”.

As for `CCCCCCCCCCC/C=C/C(=O)CCCCOC[C@@H](O)CO`, the inhibition entry is “inactive”.

Consider `C#CCOC[C@@H](O)COCCC/C=C/C(=O)CCCCCCCCCCCC`, for which the inhibition result is “Active”. For `CCCCCCCCCCC/C=C/C(=O)CCCCOC[C@H](O)CO`, the inhibition entry is “Active”. Regarding `CCCCCCCCCCCCC(=O)/C=C/CCCOC[C@@H](O)CCl`, the inhibition result was “Active”. As for `CCCCCCCCCCCCC(=O)/C=C/CCCCC[C@H](O)CO`, the inhibition entry is “Active”.

For `CCCCCCCCCCCCC(=O)/C=C/CCCOC[C@@H](O)CO`, the inhibition is 50%.

`CCCCCCCCCCCCC(=O)/C=C/CCCOC[C@@H]1COC(C)(C)O1`: the inhibition entry is “Active”.

As to `CCCCCCCCCCCCC(=O)/C=C/CCCOC[C@@H](O)COCCOCCOCCO`, the inhibition entry was “Active”. For `CCCCCCCCCCCCC(=O)/C=C/CCCOC[C@H](O)CO`, the inhibition result was “Active”. Still for that read-out and setting: next, `CCCCCCCCCCCCC(=O)/C=C/CCCOC[C@H]1CO1`: “Active”.

In another test the target is T1, Androgen receptor (Homo sapiens). As to the kind of experiment: Binding affinity to AF1 region of N-terminus domain androgen receptor at 20 uM after 50 mins by coomassine blue staining based SDS-PAGE analysis. Put shortly: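 Recombinant AR AF1 (purified by Ni2+-agarose, then size exclusion) at 10 μM was incubated on ice for 50 min with 20 μM alkyne probe in DMSO, or DMSO alone. The reaction was then diluted in half and click-labeled with 10 μM fluorescein azide, 0.1 mM ascorbate and 0.1 mM Cu(II)-TBTA for 30–40 min at RT. Labeling of the AF1 band was read as fluorescence on SDS-PAGE.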
`C#CCOC[C@@H](O)COCCC/C=C/C(=O)CCCCCCCCCCCC`: the result was Active.

The target is the same in the next test. The test can be described thus: Antagonist activity at androgen receptor in human LNCAP cells transfected with p6.1-luciferase assessed as inhibition of R1881-induced transcriptional activity at 3.5 uM pretreated 1 hr prior to R1881 addition measured after 48 hrs by luciferase reporter gene assay. The test is classed as functional, cell-based. The essentials:
as §1
Turning to `CCCCCCCCCCCCCCCCCC(=O)/C=C/CCCOC[C@H](O)CO`, the inhibition entry was “Active”.

The subject of another test is LNCaP. The test can be described thus: Antiproliferative activity against R1881-stimulated human LNCAP cells expressing androgen receptor at 14 uM treated 1 hr before R1881 addition measured after 72 hrs by BrdU incorporation assay. Format: functional, cell-based. The essentials: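 LNCaP cells were seeded for 24 h in phenol red-free RPMI 1640 with 0.5% FBS and penicillin/streptomycin, then pretreated for 1 h before 0.1 nM R1881. After 72 h, BrdU was added for 2 h, then cells were fixed and incubated with anti-BrdU-POD for 1.5 h; absorbance was read at 570 nm. Data are mean ± SD of three experiments, 6 technical replicates each, analyzed by Student's t test versus R1881.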
Consider `CCCCCCCCCCCCC(=O)/C=C/CCCOC[C@@H](O)CO`, for which the result was Active. Turning to `CCCCCCCCCCCCC(=O)/C=C/CCCOC[C@H](O)CO`, the result was Active.
